Results on 9 compounds are retold here after ChEMBL document CHEMBL1137361, “WB4101-related compounds: new, subtype-selective alpha1-adrenoreceptor antagonists (or inverse agonists?)” (J Med Chem, 2006).

Assay [1] addresses T1, Alpha-2A adrenergic receptor (Rattus norvegicus, UniProt P22909).
T1 sequence (P22909 whole entry): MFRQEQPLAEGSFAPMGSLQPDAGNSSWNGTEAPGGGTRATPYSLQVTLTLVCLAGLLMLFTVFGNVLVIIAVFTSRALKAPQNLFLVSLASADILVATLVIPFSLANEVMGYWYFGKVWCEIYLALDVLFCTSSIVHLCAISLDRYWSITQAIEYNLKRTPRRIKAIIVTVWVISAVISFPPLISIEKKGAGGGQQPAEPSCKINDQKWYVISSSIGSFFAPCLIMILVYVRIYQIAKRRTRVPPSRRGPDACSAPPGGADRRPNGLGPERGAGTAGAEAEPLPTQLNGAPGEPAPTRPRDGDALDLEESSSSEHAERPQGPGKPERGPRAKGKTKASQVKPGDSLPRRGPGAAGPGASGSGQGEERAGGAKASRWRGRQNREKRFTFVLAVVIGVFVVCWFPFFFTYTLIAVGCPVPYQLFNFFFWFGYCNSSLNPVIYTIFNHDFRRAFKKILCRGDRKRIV
As to the kind of experiment: Activity at adrenergic alpha 2A receptor assessed as antagonism on clonidine-inhibited twitch responses of field-stimulated Sprague-Dawley rat vas deferens. To be noted: read-out: pA2 (converted).

In assay [2] the target is Adrenergic receptors; alpha-1 A & B (Homo sapiens) (UniProt P35348+P35368). As to the kind of experiment: Selectivity for human adrenergic alpha 1B receptor over human adrenergic alpha 1A receptor. In kind it is protein assay.
Assay [3] deals with T2, Alpha-1A adrenergic receptor (Rattus norvegicus, UniProt P43140).
T2 sequence (P43140 whole entry): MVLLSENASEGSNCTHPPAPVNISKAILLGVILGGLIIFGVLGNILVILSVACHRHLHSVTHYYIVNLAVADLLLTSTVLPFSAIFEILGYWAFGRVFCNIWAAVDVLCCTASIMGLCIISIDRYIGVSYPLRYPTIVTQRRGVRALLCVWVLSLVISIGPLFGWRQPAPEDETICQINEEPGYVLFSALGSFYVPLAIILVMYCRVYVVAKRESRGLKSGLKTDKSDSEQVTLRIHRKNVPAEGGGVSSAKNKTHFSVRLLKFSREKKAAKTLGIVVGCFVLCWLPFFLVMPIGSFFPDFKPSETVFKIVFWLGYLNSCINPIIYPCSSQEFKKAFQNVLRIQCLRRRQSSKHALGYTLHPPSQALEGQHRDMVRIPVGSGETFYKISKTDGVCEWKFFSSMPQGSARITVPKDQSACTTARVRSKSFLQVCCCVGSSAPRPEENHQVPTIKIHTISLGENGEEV
As to the kind of experiment: Activity at adrenergic alpha 1A receptor assessed as antagonsim of noradrenaline-induced contraction of […]. In kind it is functional, tissue-based, Sprague-Dawley. Conditions: read-out: pA2 (converted). In short, it runs like this:
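Rat vas deferens, prostatic portion. Contraction was induced with (-)-noradrenaline, and blocking activity was measured as antagonism of that contraction.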

The target in assay [4] is T3, Alpha-1D adrenergic receptor (Homo sapiens, UniProt P25100).
T3 sequence (P25100 whole entry): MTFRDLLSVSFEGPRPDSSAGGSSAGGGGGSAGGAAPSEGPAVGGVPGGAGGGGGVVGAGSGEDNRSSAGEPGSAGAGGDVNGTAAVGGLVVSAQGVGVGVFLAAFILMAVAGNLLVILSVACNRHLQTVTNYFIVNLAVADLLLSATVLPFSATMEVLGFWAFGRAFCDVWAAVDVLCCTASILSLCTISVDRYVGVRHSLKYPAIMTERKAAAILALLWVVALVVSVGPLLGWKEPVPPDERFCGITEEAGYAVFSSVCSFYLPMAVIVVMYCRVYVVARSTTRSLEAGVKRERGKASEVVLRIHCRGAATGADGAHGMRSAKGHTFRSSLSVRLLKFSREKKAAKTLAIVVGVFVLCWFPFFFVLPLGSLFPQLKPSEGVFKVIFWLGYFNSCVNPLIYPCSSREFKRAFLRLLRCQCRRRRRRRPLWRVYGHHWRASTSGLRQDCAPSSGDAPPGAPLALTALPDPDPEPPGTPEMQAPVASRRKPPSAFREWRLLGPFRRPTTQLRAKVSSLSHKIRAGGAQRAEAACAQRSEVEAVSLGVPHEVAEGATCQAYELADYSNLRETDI
As to the kind of experiment: Displacement of [3H]prazosin from cloned human adrenergic alpha 1D receptor expressed in CHO cells. In kind it is cell-based. In outline: (§1)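 Radioligand binding with [3H]prazosin as the label. Membranes came from CHO cells expressing the cloned human receptor. Affinity is expressed as pKi.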

Assay [5] addresses T4, Alpha-1B adrenergic receptor (Homo sapiens, UniProt P35368).
T4 sequence (P35368 whole entry): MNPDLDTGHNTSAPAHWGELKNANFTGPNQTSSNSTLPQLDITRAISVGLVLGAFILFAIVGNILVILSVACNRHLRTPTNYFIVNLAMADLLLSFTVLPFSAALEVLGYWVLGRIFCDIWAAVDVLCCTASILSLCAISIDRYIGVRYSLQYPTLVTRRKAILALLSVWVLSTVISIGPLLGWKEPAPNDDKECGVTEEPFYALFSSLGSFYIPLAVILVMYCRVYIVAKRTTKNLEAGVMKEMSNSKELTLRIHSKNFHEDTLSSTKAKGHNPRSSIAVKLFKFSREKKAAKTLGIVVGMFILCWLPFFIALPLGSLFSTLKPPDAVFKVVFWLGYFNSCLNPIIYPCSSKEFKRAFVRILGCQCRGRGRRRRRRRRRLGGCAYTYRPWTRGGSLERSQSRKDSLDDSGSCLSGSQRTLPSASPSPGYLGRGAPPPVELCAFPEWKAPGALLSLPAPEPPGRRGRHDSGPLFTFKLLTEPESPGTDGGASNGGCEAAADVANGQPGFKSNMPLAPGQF
The assay is described as follows: Displacement of [3H]prazosin from cloned human adrenergic alpha 1B receptor expressed in CHO cells. In kind it is cell-based. In short, it runs like this: as §1

The species named for assay [6] is Cavia porcellus. As to the kind of experiment: Inverse agonist effect on calcium-induced increase in resting tension of calcium-depleted guinea pig thoracic aorta at 100 nM. In kind it is functional. In short, it runs like this:
(§2)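 Guinea pig thoracic aorta was calcium-depleted and preincubated with antagonist, then challenged with Ca2+. The Ca2+-induced increase in resting tone was compared with the increase after the same Ca2+ challenge in the absence of antagonist.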

Assay [7] addresses T5, Alpha-1A adrenergic receptor (Homo sapiens, UniProt P35348).
T5 sequence (P35348 whole entry): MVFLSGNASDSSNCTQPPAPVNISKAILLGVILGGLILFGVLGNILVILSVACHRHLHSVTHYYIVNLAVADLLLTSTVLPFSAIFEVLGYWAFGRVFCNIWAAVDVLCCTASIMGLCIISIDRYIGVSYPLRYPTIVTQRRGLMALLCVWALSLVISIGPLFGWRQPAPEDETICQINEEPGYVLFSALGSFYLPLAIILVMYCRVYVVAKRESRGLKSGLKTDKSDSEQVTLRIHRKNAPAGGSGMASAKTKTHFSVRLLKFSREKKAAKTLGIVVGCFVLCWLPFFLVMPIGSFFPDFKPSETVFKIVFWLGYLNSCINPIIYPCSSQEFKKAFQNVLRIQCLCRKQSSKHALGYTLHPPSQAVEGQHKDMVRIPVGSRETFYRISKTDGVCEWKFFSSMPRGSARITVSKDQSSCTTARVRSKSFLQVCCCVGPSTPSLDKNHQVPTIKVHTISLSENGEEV
The assay is described as follows: Displacement of [3H]prazosin from cloned human adrenergic alpha 1A receptor expressed in CHO cells. In kind it is cell-based. In outline:
as §1

The species entered for assay [8] is Cavia porcellus. As to the kind of experiment: Inverse agonist effect on calcium-induced increase in resting tension of calcium-depleted guinea pig thoracic aorta at 10 nM. In kind it is functional. In outline: as §2

The source made the active and inactive calls. The calls are words filed in the database; no cut-off is given here.

For the compound `COc1ccc2ccccc2c1OCCNC[C@H]1COc2cc3c(cc2O1)CCCC3`, the Kb in assay [1] was > 10000 nM; in assay [3] it was 42.7 nM. For the same compound, the Selectivity ratio in assay [2] came to 5.6. The Ki is 148 nM in assay [4], 372 nM in assay [5] and 66.1 nM in assay [7]. For the same compound, the result in the assay listed under Cavia porcellus [6] was Active.
Consider `COc1ccc(-c2ccccc2)cc1OCCNC[C@H]1COc2ccccc2O1`, for which the Selectivity ratio in assay [2] worked out at 1.9. The Ki was 15.1 nM in assay [4], 11 nM in assay [5] and 5.62 nM in assay [7].
On to `COc1ccc2c(c1OCCNC[C@H]1COc3ccccc3O1)CCCC2`, for which the Selectivity ratio in assay [2] worked out at 6.8. Further, the Ki was 14.5 nM in assay [4], 19.1 nM in assay [5] and 2.82 nM in assay [7].
Take `COc1cc(-c2ccccc2)ccc1OCCNC[C@H]1COc2ccccc2O1`: in assay [2], the Selectivity ratio was 2.1. Further, the Ki in assay [4] was 214 nM; in assay [5], 186 nM; in assay [7], 87.1 nM.
With `COc1ccc2ccccc2c1OCCNC[C@H]1COc2ccccc2O1`, in assay [1], the Kb was 1350 nM. The Selectivity ratio in assay [2] amounted to 10. Besides, in the assay listed under Cavia porcellus [8], the result was Active. The Ki in assay [4] was 6.61 nM; in assay [5], 15.8 nM; in assay [7], 1.58 nM.
Consider `COc1cccc(OC)c1OCCNC[C@H]1COc2cc3ccccc3cc2O1`, for which the Kb in assay [1] is > 10000 nM. Further, in assay [2], the Selectivity ratio turned out to be 26.3. Moreover, the results for the Ki in assay [4], in assay [5] and in assay [7] were 417 nM, 891 nM and 33.9 nM, respectively.
As to `COc1ccc2ccccc2c1OCCNC[C@@H]1COc2ccccc2O1`, the Kb in assay [1] was 631 nM. The Selectivity ratio in assay [2] was determined as 18.6. The result in the assay filed under Cavia porcellus [8] was inactive. Further, the values for the Ki in assay [4], in assay [5] and in assay [7] were 22.4 nM, 85.1 nM and 4.57 nM, respectively.
Turning to `COc1cccc(-c2ccccc2)c1OCCNC[C@H]1COc2ccccc2O1`, the Selectivity ratio in assay [2] is 14.8. In addition, the outcome in the assay listed under Cavia porcellus [8] was inactive. The Ki in assay [4] is 3.39 nM; in assay [5] it was 17.8 nM; in assay [7] it was 1.2 nM.
For the compound `COc1cccc(OC)c1OCCNC[C@H]1COc2cc3c(cc2O1)CCCC3`, the Selectivity ratio in assay [2] was 22.9. Further, the Ki in assay [4] is 339 nM; in assay [5], 575 nM; in assay [7] it was 25.1 nM.
